High-throughput results deposited in PubChem BioAssay by several laboratories.
RBBP9 inhibitor = blocks human serine hydrolase RBBP9 | O75884 | recombinant RBBP9, FP-Rh probe fluorescence polarization | inhibition, % at 7.94 µM | actives 0.2% (n = 220,000);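 active = inhibition above the campaign mean of all tested compounds plus 3 SD, cut at about 14% in these data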;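 note: plate controls were DMSO wells with RBBP9 for no effect and wells lacking RBBP9 protein for full effect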
Target sequence (O75884 whole entry, looked up): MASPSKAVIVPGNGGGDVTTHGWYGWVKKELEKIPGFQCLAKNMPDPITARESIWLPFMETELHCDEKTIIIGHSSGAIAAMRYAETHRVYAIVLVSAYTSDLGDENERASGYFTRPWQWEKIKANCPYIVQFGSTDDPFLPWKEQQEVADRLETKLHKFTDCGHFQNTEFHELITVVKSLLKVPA
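Assay system: recombinant human RBBP9; Reagent: Serine-hydrolase probe FP-Rh, 375 nM pre-mixing; Doses: 7.94 µM single dose, 0.794% DMSO; Incubation: 30 min then 45 min, 25 °C; Detection: fluorescence polarization (mP), excitation 525 nm, emission 598 nm; Evaluation: percent inhibition from mP, scaled between DMSO and no-protein wells.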
MCL1 BIM primary = disrupts human MCL1 binding to BIM-BH3 peptide | Q07820 | GST-MCL1 / FITC-Bim-BH3 fluorescence polarization | actives 0.68% (n = 320,000) | inhibition, % at 10.9 µM;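 active = inhibition above the mean inhibition of all tested compounds plus 3 SD, set per campaign, cut at about 40% in these data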;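 note: 0% = DMSO wells and 100% = unlabeled Bim-BH3 peptide control; higher means more loss of mP so more displacement of Bim peptide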
Target sequence (Q07820 whole entry, looked up): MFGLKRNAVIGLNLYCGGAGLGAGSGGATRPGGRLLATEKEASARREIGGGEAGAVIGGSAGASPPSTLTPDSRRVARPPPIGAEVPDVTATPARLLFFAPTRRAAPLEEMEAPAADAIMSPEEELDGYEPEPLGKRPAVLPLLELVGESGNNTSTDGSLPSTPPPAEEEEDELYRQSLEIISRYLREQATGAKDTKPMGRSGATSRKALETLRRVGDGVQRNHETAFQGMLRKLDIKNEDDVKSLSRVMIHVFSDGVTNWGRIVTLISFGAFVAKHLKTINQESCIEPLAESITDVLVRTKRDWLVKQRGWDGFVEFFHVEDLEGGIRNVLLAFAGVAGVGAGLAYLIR
Mcl1 Noxa PPI = disrupts binding of human Mcl-1 to Noxa peptide; TR-FRET Mcl-1/Noxa peptide binding, 2 h; Q07820; inhibition, % at 21.7 µM; actives 1.5% (n = 220,000);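 active = compounds that cut the protein-peptide binding signal by more than 50% relative to plate controls in a single-dose test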;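 note: His-tagged Mcl-1 with rhodamine Noxa BH3 peptide and terbium anti-His antibody; 0% = Mcl-1 plus Noxa peptide wells and 100% = peptide-only wells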
Mcl1 Bid PPI = disrupts binding of human Mcl-1 to Bid peptide. Q07820. TR-FRET Mcl-1/Bid-Dy647 peptide binding, 1536-well. inhibition, % at 21.7 µM. actives 0.97% (n = 220,000);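 active = compounds that cut the binding signal by more than half at the single screening dose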;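 note: His-tagged Mcl-1 with europium anti-His antibody binding Bid BH3 peptide; 0% = Mcl-1 plus peptide wells and 100% = peptide-only wells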
EBV gp42 block = inhibitors of Epstein-Barr virus glycoprotein 42; inhibition, % (tested at 21.74 µM); Fluorescence polarization binding assay, mP read-out; AID 1085; actives 0.42% (n = 220,000); Q1HVG2; in the data active = inhibition above about 50%
Mcl-1 Bim block = human Bim-Mcl-1 interaction inhibition | Bead-based flow cytometry, Bim peptide-Mcl-1 binding | actives 0.1% (n = 190,000) | inhibition, % at 10 µM; in the data active = inhibition above about 40%;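 note: 0% = no compound tracer wells and 100% = peptide blocker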
* hit, by the source's call; / = no result shown. A selection: hits, their analogues and other compounds. The true share with any hit is near 2.2%.

SMILES	RBBP9 inhibitor	MCL1 BIM primary	Mcl1 Noxa PPI	Mcl1 Bid PPI	EBV gp42 block	Mcl-1 Bim block
COc1ccc(N2CCN(C(CNC(=O)c3cccc(Cl)c3)c3cccnc3)CC2)cc1 (configuration not stated)	-1	4	6	-19	-5	0
N#CC1=C(N)N2C(=C(C#N)C1c1ccc(Br)cc1)Nc1ccccc12 (configuration not stated)	3	-17	50	51*	-17	-5
Oc1ccc2ccccc2c1C=Nc1ccc(Cl)cn1	-1	5	23	-44	82*	-1
CN(C(=O)CN1C(=O)/C(=C/c2ccccc2F)SC1=S)C1CCS(=O)(=O)C1 (configuration not stated)	/	6	/	/	/	/
COc1ccccc1/C=N/NC(=O)c1ccc(NC(=O)c2cccc([N+](=O)[O-])c2)cc1	-8	10	11	-4	-3	-3
CN1CCc2c(sc3c2C(=O)NC(c2cccc(OC(=O)c4cccs4)c2)N3)C1 (configuration not stated)	-9	-70	58*	-6	-6	-1
Cc1[nH]c(=O)[nH]c(=O)c1S(=O)(=O)N1CCN(c2ccccc2F)CC1	7	1	-10	-29	61*	0
C/C(=C\c1ccco1)C1C(C#N)=C(N)Oc2n[nH]c(-c3ccccc3)c21 (configuration not stated)	-2	2	69*	5	32	2
Cc1cc(C(=O)NCc2ccco2)c2ccccc2n1	-4	-3	9	-27	2	0
COc1ccc(NC(=O)CSc2nccn2Cc2ccco2)cc1	/	-6	/	/	/	/
C=CCc1cc(Cl)ccc1OCCOCCNC(C)CC (configuration not stated)	5	-15	33	40	-2	-1
O=C(CSc1nnc(CNC(=O)c2cccs2)o1)Nc1ccccc1C(F)(F)F	/	5	/	/	/	/
CC(C)Cc1nc(N2CCN(C(=O)C(C)C)CC2)c(C#N)c2c1CCC2	2	-2	21	9	-8	-1
N#Cc1cc2cc3c(cc2nc1N1CCCCC1)OCCO3	-4	6	6	-7	10	0
COc1cc(/C=C(/C#N)c2nc(-c3cc4ccccc4oc3=O)cs2)cc([N+](=O)[O-])c1O	-6	/	98*	97*	64*	/
O=C1NN(c2ccccc2)C(=O)/C1=C/c1ccc(Sc2cccc3ccccc23)o1	1	13	51*	-41	0	-3
CC(C)=CCc1c(O)cc2oc3c(CC=C(C)C)c(O)c(O)c(CC=C(C)C)c3c(=O)c2c1O	/	13	60*	-51	-15	/
CCOCCn1c(=O)c2c(nc3n2CC(C)CN3Cc2ccccc2)n(C)c1=O (configuration not stated)	/	0	/	/	/	/
O=C(O)CSc1cc(C(=O)c2cc(F)ccc2O)cn2c(=O)c3c(-c4ccccc4)csc3nc12	-41	8	104*	3	6	/
COc1ccccc1CNC(=O)c1cnccn1	-4	18	68*	-53	43	2
O=C(N/N=C/C(Cl)=C/c1ccc([N+](=O)[O-])cc1)C(=O)Nc1ccc(C(=O)O)cc1	-5	-1	34	10	7	/
CCOc1cc(/C=N/NC(=O)c2ccc(-c3csc(Nc4ccc(C)cc4)n3)cc2)ccc1OCC(=O)O	-5	/	86*	-2	89*	1
COc1ccc2[nH]c(O)c(N=NC(=O)Cc3cccs3)c2c1	9	32	61*	-55	11	/
Cc1nnc(N2C(=O)C(O)=C(C(=O)c3ccco3)C2c2ccc(F)cc2)s1 (configuration not stated)	-6	27	21	-8	76*	1
Cc1ccc(Cl)c2sc(N3CCN(C(=O)c4ccco4)CC3)nc12	/	5	/	/	/	/
SMILES	RBBP9 inhibitor	MCL1 BIM primary	Mcl1 Noxa PPI	Mcl1 Bid PPI	EBV gp42 block	Mcl-1 Bim block
C=CCNC(=O)c1onc(CSc2cccc(OC)c2)c1C(=O)NCC=C	/	0	-7	-23	-16	/
CCN(CC)CCCN=Cc1c(O)n(-c2ccccc2C)c(=O)c2ccccc12	-5	11	4	-32	0	/
O=C(NC(NC(=S)Nc1ccc(Cl)cc1Cl)C(Cl)(Cl)Cl)c1cccc([N+](=O)[O-])c1 (configuration not stated)	-68	7	15	1	60*	-1
Cc1nc2cc(C(=O)N3CCc4ccccc43)ccc2n1-c1ccc(F)c(F)c1	-3	0	-1	-17	-2	-1
O=C(CN1C(=O)COc2ccc(S(=O)(=O)N3CCCC3)cc21)Nc1cccc(F)c1	/	12	/	/	/	/
CN(C(=O)CCNC(=O)N1CC(=O)Nc2ccccc21)C1CCCCC1	/	6	/	/	/	/
CCOC(=O)C(Cc1ccccc1)C(=O)Nc1ccc(N(CC)CC)cc1 (configuration not stated)	-7	1	60*	-29	-3	-3
O=C(NCC(c1cccnc1)N1CCOCC1)c1cccc(Cl)c1 (configuration not stated)	3	0	10	57*	-8	-3
Cn1c(=O)c(C(=O)COC(=O)c2cc(-c3ccco3)nc3ccccc23)c(N)n(CC2CC2)c1=O	8	44*	95*	-7	-21	5
COCCn1c(Cc2ccccc2)nnc1SCC(=O)Nc1oc(C)c2c(C)n[nH]c(=O)c12	/	2	/	/	/	/
Cc1cc(C)cc(C(=O)NCC(=O)OCC(=O)N2c3ccccc3NC(=O)C2(C)C)c1	-5	27	54*	-24	-4	16
Cc1ccc(C(C)C)cc1NC(=O)Nc1ccc([N+](=O)[O-])cc1	-17	-4	18	85*	14	/
Cc1ccc(CN2C(=O)N/C(=C\c3ccc(-c4ccc(C(=O)O)cc4C)o3)C2=O)cc1	-9	24	57*	-16	-2	/
Cc1ccc(C2OC34CCCCCC3C(C#N)(C(=N)O4)C2(C#N)C#N)cc1 (configuration not stated)	0	30	26	-10	11	-2
CC(=O)N(C)c1ccc(NC(=O)c2ccc([N+](=O)[O-])cc2Cl)cc1	-6	-10	13	-8	5	-2
O=C(c1ccccc1)N1CCN(C(=O)c2ccc([N+](=O)[O-])cc2)CC1	-6	-12	54*	10	3	-3
O=C(CCN1C(=O)/C(=C\C=C\c2ccccc2)SC1=S)Nc1cccc(C(=O)O)c1	/	28	/	/	/	/
CCCNC(=O)c1ccccc1NC(=O)Cc1ccc(OC)c(S(=O)(=O)N2CCOCC2)c1	/	-3	/	/	/	/
CC(C)n1c(SCC(=O)Nc2ccc3c(c2)OCO3)nc2c1c(=O)n(C)c(=O)n2C	-2	3	0	72*	-9	1
COc1ccc(OC)c(Nc2nc(=O)c3cccnc3s2)c1	5	/	56*	-59	-18	0
O=C(Nc1ccc(F)cc1)Nc1ccc([N+](=O)[O-])cn1	-5	-4	15	7	-3	-4
Oc1[nH]c2ccccc2c1N=Nc1nc2ccccc2s1	-5	28	84*	59*	50	-2
O=c1oc2ccccc2c(O)c1/C=C1\C=Nc2ccccc21	-3	-26	78*	-53	10	0
